This is a sample that favours compounds with a hit; in the whole collection about 1.8% have one here.
HTRA1 inhibitor – HTRA1 (human) protease inhibition; AID 504803; recombinant HTRA1, FP-rhodamine activity-based probe, fluorescence polarization; 0.5% of 340,000 active; inhibition, % at 5.96 µM; in the data active = inhibition above about 36%;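 also: 0% = enzyme with DMSO and 100% = wells lacking enzyme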
DDE Tn6 FP inh – DD(E)-Tn6 binding inhibition, primary FP screen | P02675 | inhibition, % at 8.3 µM | 0.21% of 370,000 active | Fibrin DD(E) TRITC-Tn6 fluorescence polarization displacement;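 active = inhibition above a per-campaign cutoff: mean of compounds within control limits plus 3 SD, cut at about 15% in these data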;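 also: 0% = median of all compound wells on the plate and 100% = blocking peptide control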
TCR CD3 inh – human TCR-CD3 binding inhibition; TAMRA-labeled TCR probe fluorescence, biochemical; inhibition, % at 9.4 µM; 0.37% of 360,000 active; AID 651800; in the data active = inhibition above about 19%;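 also: recombinant mutant TCR 2C K166C tagged with TAMRA read by polarization; 0% = receptor in buffer alone and 100% = receptor with positive control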
mABHD4 FP – inhibitors of mouse ABHD4 | 0.54% of 370,000 active | AID 720543 | purified mABHD4, FP-Rh probe fluorescence polarization | Q8VD66 | inhibition, % at 8.92 µM;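 active = inhibition exceeding the mean over every tested compound plus 3 SD, cut at about 30% in these data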;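 also: 0% = plate median of compound wells and 100% = S159A mutant with DMSO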
Target sequence (Q8VD66 whole entry, looked up): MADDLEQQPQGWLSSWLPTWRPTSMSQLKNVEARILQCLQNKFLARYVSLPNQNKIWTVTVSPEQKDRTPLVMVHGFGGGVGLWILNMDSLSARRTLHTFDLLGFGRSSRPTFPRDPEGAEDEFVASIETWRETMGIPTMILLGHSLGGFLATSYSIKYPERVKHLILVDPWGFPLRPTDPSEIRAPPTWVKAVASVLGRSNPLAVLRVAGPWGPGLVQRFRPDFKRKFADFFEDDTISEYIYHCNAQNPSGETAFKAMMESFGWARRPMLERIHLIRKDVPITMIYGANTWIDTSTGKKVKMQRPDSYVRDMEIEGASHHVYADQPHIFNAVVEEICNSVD
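Doses – 8.92 µM, single dose · Material – wild-type mouse ABHD4 protein · Replication – single well per compound (singlicate) · Measure – percent inhibition of probe binding, normalized to plate controls · Schedule – 45 min compound pre-incubation plus 60 min probe step, 25 °C · Detection – fluorescence polarization with parallel and perpendicular emission, 525/598 nm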
SIAE inh – human SIAE inhibition, primary screen; SIAE FP-Rh probe binding, fluorescence polarization; inhibition, % at 9.66 µM; 0.69% of 370,000 active; AID 1053197;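 active = inhibition above a cutoff: mean of compounds within the control limits plus 3 SD of those, cut at about 17% in these data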;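 also: 0% = plate median of compound wells and 100% = probe without SIAE protein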
Tn7 DDE FP – disrupts Tn7 cyclic peptide binding to fibrin D-Dimer-E complex; FP displacement of FITC-Tn7 peptide from fibrin DD(E); 0% = median of compound wells per plate; inhibition, % at 8.3 µM; 0.13% of 370,000 active; AID 720508;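 active = inhibition above the mean of compounds falling within the control limits plus 3 SD of them, cut at about 14% in these data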;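 also: 0% = plate median of compound wells and 100% = 10 µM Aha-Tn7 peptide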
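Test system: human clot-derived fibrin DD(E) complex / Quantity: 2 µM final DD(E) protein / Incubation: 10 min plus 3 h, room temperature / Measured by: fluorescence polarization / Benchmarks: high control of 10 µM Aha-Tn7 peptide / Replicates: singlicate testing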
HTRA1 inh conf – HTRA1 (human) inhibition, confirmation | shares compounds with HTRA1 inhibitor | recombinant HTRA1, FP-rhodamine activity-based probe, fluorescence polarization | inhibition, % at 5.96 µM | 66% of 1,600 active | AID 540248;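 active = mean inhibition over three repeats above a set limit taken from the earlier primary screen, cut at about 37% in these data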;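 also: 0% = HTRA1 with DMSO and 100% = wells lacking HTRA1; inhibitors block probe binding so polarization drops and inhibition rises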
mABHD4 conf – confirmation of mouse ABHD4 inhibitors | shares compounds with mABHD4 FP | purified mABHD4, FP-Rh probe fluorescence polarization | inhibition, % at 8.92 µM | 55% of 1,800 active;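 active = mean inhibition across replicates above the hit cutoff set in the primary screen, cut at about 30% in these data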;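 also: 0% = wild-type ABHD4 with DMSO and 100% = catalytically dead S159A mutant with DMSO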
The depositor's hits bear a star; nt = no result given.

SMILES	HTRA1 inhibitor	DDE Tn6 FP inh	TCR CD3 inh	mABHD4 FP	SIAE inh	Tn7 DDE FP	HTRA1 inh conf	others
CC1Oc2cc3c(-c4c(O)cc(O)c5c(O)c6c(cc45)OC(C)C(C)C6=O)c(O)cc(O)c3c(O)c2C(=O)C1C (configuration not stated)	66*	nt	nt	nt	nt	nt	81*
CN1c2ccc(Br)cc2[C@@H]2NCC[C@@H]2[C@@H]1CO	nt	9	nt	5	0	5	nt
CC(C)C[C@H]1N=C(c2ccccc2)c2ccccc2N(CC(=O)NC(C)(C)C)C1=O	nt	5	nt	8	3	2	nt
CCC(C)/C=C(C)/C=C/C1=CC2=C(Cl)C(=O)C(C)(OC(C)=O)C(=O)C2=CO1 (configuration not stated)	44*	nt	nt	nt	nt	nt	68*
COc1ccc(OC)c(N2C(=O)NC(=O)/C(=C/c3ccc([N+](=O)[O-])s3)C2=O)c1	48*	-7	-25	-40	0	-5	43*
COc1ccc2c(c1O)-c1c(OC)c(OC)cc3c1[C@H](C2)N(C)CC3	1	5	6	1	1	0	nt
COc1cc(/C=C2\C(=O)NC(=O)N(c3ccccc3)C2=O)c([N+](=O)[O-])cc1OC	1	3	3	23	8	1	nt
CCCN1CCc2cccc3c2[C@H]1Cc1ccc(O)c(O)c1-3	77*	nt	nt	nt	nt	nt	66*
O=C1NC(=O)N(c2ccccc2)C(=O)/C1=C/C=C/c1ccco1	2	6	-3	2	-9	-10	nt
COC(=O)C1=C[C@H]([C@@H](C)[C@H](OC)c2ccccc2Br)[C@@H]2[C@H]1c1ccccc1N2C	nt	-1	nt	2	8	-14	nt
COC(=O)C1C(c2ccc(C)cc2)CC2CCC1N2C (configuration not stated)	nt	0	-4	3	-1	-1	nt
CC(C)C(C(=O)NC(C)(C)C)N1C(=O)CN=C(c2ccccc2)c2ccccc21 (configuration not stated)	nt	-1	nt	-2	9	-2	nt
C=C1[C@@H](C)C2[C@H](Cc3ccccc3)NC(=O)[C@]23[C@H](OC(C)=O)/C=C/[C@@](C)(O)C(=O)[C@@H](C)C/C=C/[C@H]3[C@@H]1O (some centres not stated)	nt	3	nt	-1	-2	0	nt
OCCNc1c2c(nc3ccccc13)CCCC2	1	-10	-2	2	6	-1	nt
N#CCC[C@@H]1CC[C@]2(CCCN(Cc3ccccn3)C2)O1	nt	-3	nt	-3	-4	-5	nt
COc1cccc(NC2=NCCS2)c1	nt	2	-6	-2	1	-2	nt
CCOC(=O)[C@]1(C#N)[C@@H]2C=CC(C(C)=O)=CN2[C@@H](C(N)=O)[C@@H]1c1ccsc1	-5	-3	-3	19	17*	1	nt
CCCNC1=C(C)C(=O)C2=C(C1=O)C(COC(N)=O)[C@]1(OC)C3NC3CN21 (some centres not stated)	12	-1	27*	22	10	-7	nt
C=Cn1ccnc1P(=S)(c1nccn1C=C)c1nccn1C=C	41*	1	5	5	1	-3	43*
CCCC/C(C)=C/[C@@H](NP(=O)(c1ccccc1)c1ccccc1)c1ccccc1	-90	5	-6	-28	2	14*	nt
CCOC(=O)C(O)(c1ccc(NC(=O)c2ccc(Cl)c(Cl)c2)cc1)C(F)(F)F (configuration not stated)	-49	0	0	-30	-30	1	nt
CC[C@H](C)/C=C(C)/C=C/C1=CC2=C(Cl)C(=O)[C@@](C)(OC(C)=O)C(=O)C2=CO1	78*	nt	nt	nt	nt	nt	nt
CC(C)CCP(=O)(O)O	nt	0	nt	6	4	-5	nt
CCN(CC)c1ccc(N=Cc2c(O)n(Cc3ccco3)c(=O)[nH]c2=O)cc1	42*	-11	10	45*	17	-1	0	mABHD4 conf=2
CC(C)(C)c1ccc(O)c(N=Cc2c(O)ccc3ccccc23)c1	50*	-8	11	24	12	4	63*
SMILES	HTRA1 inhibitor	DDE Tn6 FP inh	TCR CD3 inh	mABHD4 FP	SIAE inh	Tn7 DDE FP	HTRA1 inh conf	others
Cc1cccc(-c2nc3ccc(C(=O)N4CCC5(CC4)OCCO5)cc3nc2-c2cccc(C)c2)c1	-35	-12	2	32*	-7	-1	nt	mABHD4 conf=48*
O=C1CC=C2C3CC4N(CCC45c4cc(O)c(O)cc4N1C25)CC3=CCBr (configuration not stated)	11	-9	50*	20	4	-3	nt
c1ccc(Nc2ccc(Nc3ccccc3)cc2)cc1	56*	6	4	26	10	-9	43*
COc1ccc(-n2c(/C=C/c3ccc(O)c(O)c3)nc3ccccc3c2=O)cc1	66*	-4	10	21	12	4	63*
CCC(CO)NC(=O)C1C=C2c3cccc4[nH]cc(c34)CC2N(C)C1 (configuration not stated)	16	-5	7	19	7	3	nt
O=c1[nH]c2ccccc2n1C1CCN(C(c2cc3ccccc3o2)c2nnnn2-c2ccc3c(c2)OCCO3)CC1 (configuration not stated)	nt	-6	3	0	-8	15*	nt
O=C(NC(CCC(O)CO)P(=O)(Oc1ccccc1)Oc1ccccc1)OCc1ccccc1 (configuration not stated)	nt	4	nt	3	-4	-6	nt
Cc1cc(OC(=O)c2ccco2)c2c3c(c(=O)oc2c1)CCCC3	42*	4	0	-3	-1	3	33
CC(NC(=O)OC1CC2CCC1(C)C2(C)C)P(=O)(Oc1ccccc1)Oc1ccccc1 (configuration not stated)	nt	6	nt	0	-3	2	nt
CCCC(=O)N1c2ccc(Cl)cc2C(c2ccccc2)=NCC1C(=O)NC(C)(C)C (configuration not stated)	nt	5	nt	-1	-4	-2	nt
O=C(N/N=C/c1c(O)n(C2CC2)c(=S)[nH]c1=O)c1ccccc1O	4	0	11	35*	-22	6	nt	mABHD4 conf=25

Compound activity as filed in PubChem.
